Test results published in ChEMBL document CHEMBL3763103, “Synthesis and evaluation of vitamin D receptor-mediated activities of cholesterol and vitamin D metabolites” (Eur J Med Chem, 2016).
Active and inactive are the calls of the source. The rule behind the calls is not given here.

Columns and labels:
Vitamin D3 receptor [1] = target: T1, Vitamin D3 receptor (Homo sapiens, UniProt P11473); experiment: Agonist activity at VDR-LBD (unknown origin) expressed in Escherichia coli assessed as SRC2-3 coactivator peptide recruitment after 30 mins by fluorescence polarization assay
T1 sequence (P11473 whole entry): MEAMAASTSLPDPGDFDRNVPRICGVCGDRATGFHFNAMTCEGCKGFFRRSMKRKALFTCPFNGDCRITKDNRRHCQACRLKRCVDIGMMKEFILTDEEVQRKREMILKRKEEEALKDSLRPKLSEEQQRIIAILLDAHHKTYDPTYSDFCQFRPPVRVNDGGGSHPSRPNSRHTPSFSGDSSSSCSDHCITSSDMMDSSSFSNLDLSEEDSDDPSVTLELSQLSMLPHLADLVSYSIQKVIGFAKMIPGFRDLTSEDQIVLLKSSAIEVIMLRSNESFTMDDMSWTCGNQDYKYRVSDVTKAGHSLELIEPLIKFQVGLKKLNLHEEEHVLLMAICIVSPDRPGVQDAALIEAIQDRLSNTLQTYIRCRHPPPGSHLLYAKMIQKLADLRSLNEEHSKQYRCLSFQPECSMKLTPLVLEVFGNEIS

Vitamin D3 receptor [2] = target: T1, Vitamin D3 receptor; experiment: Antagonist activity against VDR-LBD (unknown origin) expressed in Escherichia coli assessed as inhibition of VDR agonist LG190178-induced SRC2-3 coactivator peptide recruitment after 30 mins by fluorescence polarization assay
Vitamin D3 receptor [3] = target: T1, Vitamin D3 receptor; experiment: Agonist activity at VP16 tagged-VDR-LBD (unknown origin) expressed in HEK293T cells assessed as SRC1 coactivator peptide recruitment after 16 hrs by luciferase reporter gene based two hybrid assay; format: cell-based, HEK-293T
Vitamin D3 receptor [4] = target: T1, Vitamin D3 receptor; experiment: Antagonist activity against VP16 tagged-VDR-LBD (unknown origin) expressed in HEK293T cells assessed as inhibition of 1,25-dihydroxyvitamin D3-induced SRC1 coactivator peptide recruitment after 16 hrs by luciferase reporter gene based two hybrid assay; format: cell-based, HEK-293T
[5] = Cytotoxicity against HEK293T cells assessed as reduction in cell viability after 18 hrs by CellTiter-Glo luminescence assay; format: cell-based, HEK-293T; settings: human, read-out: LD50
[6] = target: T2, Vitamin D3 receptor (Homo sapiens) (UniProt P11473); experiment: Agonist activity at VP16 tagged-VDR-LBD (unknown origin) expressed in HEK293T cells assessed as SRC1 coactivator peptide recruitment after 16 hrs by luciferase reporter gene based two hybrid assay relative to 1,25-dihydroxyvitamin D3; format: cell-based; settings: HEK-293T
T2 sequence (whole entry): T1 sequence (P11473 whole entry)
How it was run: (§1)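 HEK293T cells were lipid-transfected with VP16-VDR-LBD, SRC1-GAL4 and 4×UAS luciferase reporter plasmids for 16 h. Cells were then plated at 15,000/well on matrigel in phenol-red-free DMEM with 2% charcoal-treated FBS. Three experiments in quadruplicate; nonlinear regression.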

[7] = target: T2, Vitamin D3 receptor (Homo sapiens); experiment: Agonist activity at VDR-LBD in human DU145 cells assessed as CYP24A1 expression at 7.5 uM after 18 hrs by qRT-PCR method relative to 1alpha,25-dihydroxyvitamin D3; format: cell-based; settings: DU-145
How it was run: (§2)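 Non-transfected DU145 cells were grown in DMEM with 10% heat-inactivated FBS and plated on matrigel-coated 6-well plates overnight at 37°C. Total RNA was isolated and CYP24A1 fold change was measured by real-time RT-PCR (Ct method). Experiments were run in triplicate; significance by Dunnett ANOVA.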

Vitamin D3 receptor [8] = target: T1, Vitamin D3 receptor; experiment: Agonist activity at human VP16 tagged-VDR-LBD after 16 hrs by luciferase reporter gene based transcription assay
How it was run: as §1, with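 “hVDR-Gal4” for “VP16-VDR-LBD, SRC1-GAL4”, “FBS. Compounds (1:3 serial dilution, max final 150 µM) were added after 4 h and incubated 16 h at 37°C; readout by Bright-Glo luminescence. […]” for “FBS.”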

[9] = target: T2, Vitamin D3 receptor (Homo sapiens); experiment: Agonist activity at human VP16 tagged-VDR-LBD after 16 hrs by luciferase reporter gene based transcription assay relative to 1,25-dihydroxyvitamin D3
How it was run: as §1, with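 “hVDR-Gal4” for “VP16-VDR-LBD, SRC1-GAL4”, “FBS. Compounds (1:3 serial dilution, max final 150 µM) were added after 4 h and incubated 16 h at 37°C; readout by Bright-Glo luminescence. […]” for “FBS.”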

[10] = target: T2, Vitamin D3 receptor (Homo sapiens); experiment: Agonist activity at VDR-LBD in human DU145 cells assessed as CYP24A1 expression at 7.5 uM in presence of 20 nM 1alpha,25-dihydroxyvitamin D3 after 18 hrs by qRT-PCR method; format: cell-based; settings: DU-145
How it was run: as §2, with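 “37°C. […]” for “37°C.”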

Structure (SMILES) | EC50 (Vitamin D3 receptor [1]) | IC50 (Vitamin D3 receptor [2]) | EC50 (Vitamin D3 receptor [3]) | IC50 (Vitamin D3 receptor [4]) | CC50 at 18 h [5] | Efficacy [6] | Activity [7] | EC50 (Vitamin D3 receptor [8]) | Efficacy [9] | Activity [10]
C[C@H](CCC(=O)O)[C@H]1CC[C@H]2[C@@H]3C[C@H](O)[C@@H]4C[C@H](O)CC[C@]4(C)[C@H]3CC[C@]12C [HYODEOXYCHOLIC_ACID] | > 150 µM | > 150 µM | > 150 µM | > 50 µM | > 150 µM |  |  |  |  | 
CC(=O)O[C@@H]1CC[C@@]2(C)[C@H](CC[C@@H]3[C@@H]2CC[C@]2(C)[C@@H]([C@H](C)CCC(=O)O)CC[C@@H]32)C1 | > 150 µM | 11 µM | 1.49 µM | > 50 µM | > 50 µM |  |  |  |  | 
C[C@H](CCC(=O)O)[C@H]1CC[C@H]2[C@@H]3[C@H](O)C[C@@H]4C[C@H](O)CC[C@]4(C)[C@H]3CC[C@]12C [CHENODIOL] | > 150 µM | > 150 µM | > 150 µM | > 50 µM | > 150 µM |  |  |  |  | 
C=C1/C(=C\C=C2/CCC[C@]3(C)[C@@H]([C@H](C)CC(=O)O)CC[C@@H]23)C[C@@H](O)C[C@@H]1O | > 100 µM | 2.29 µM | 0.87 µM | > 100 µM | > 100 µM | 55% | Active |  |  | 
C[C@H](CCC(=O)O)[C@H]1CC[C@H]2[C@@H]3CC[C@@H]4C[C@H](O[C@@H]5O[C@H](C(=O)O)[C@@H](O)[C@H](O)[C@H]5O)CC[C@]4(C)[C@H]3CC[C@]12C | > 50 µM | 31.5 µM | 20.5 µM | > 150 µM | > 150 µM | 49% | inactive | 12.3 µM | 55% | 
C[C@H](CCC(=O)O[C@@H]1O[C@H](C(=O)O)[C@@H](O)[C@H](O)[C@H]1O)[C@H]1CC[C@H]2[C@@H]3CC[C@@H]4C[C@H](O)CC[C@]4(C)[C@H]3CC[C@]12C | > 150 µM | 2.86 µM | 6.52 µM | > 150 µM | > 150 µM | 29% | Active | 21.3 µM | 70% | Active
C[C@H](CCC(=O)NCCS(=O)(=O)O)[C@H]1CC[C@H]2[C@@H]3CC[C@@H]4C[C@H](O)CC[C@]4(C)[C@H]3CC[C@]12C [TAUROLITHOCHOLIC ACID] | > 150 µM | 14.5 µM | > 150 µM | > 50 µM | > 150 µM |  |  |  |  | 
COC(=O)CC[C@@H](C)[C@H]1CC[C@H]2[C@@H]3CC[C@@H]4C[C@H](O)CC[C@]4(C)[C@H]3CC[C@]12C | > 150 µM | > 150 µM | > 150 µM | 15.1 µM | 50.4 µM |  |  |  |  | 
C[C@H](CCC(=O)O)[C@H]1CC[C@H]2[C@@H]3CC[C@@H]4C[C@H](O)CC[C@]4(C)[C@H]3C[C@H](O)[C@]12C [DEOXYCHOLIC ACID] | > 150 µM | > 150 µM | > 150 µM | > 50 µM | > 150 µM |  |  |  |  | 
C[C@H](CCC(=O)O)[C@H]1CC[C@H]2[C@@H]3CC[C@@H]4C[C@H](O)CC[C@]4(C)[C@H]3CC[C@]12C [LITHOCHOLIC ACID] |  |  |  |  | 55.9 µM |  |  |  |  | 
C[C@H](CCC(=O)O)[C@H]1CC[C@H]2[C@@H]3CC[C@@H]4C[C@H](OS(=O)(=O)O)CC[C@]4(C)[C@H]3CC[C@]12C | > 150 µM | 23.3 µM | > 150 µM | > 50 µM | > 150 µM |  |  |  |  | 
C[C@H](CCC(=O)NCC(=O)O)[C@H]1CC[C@H]2[C@@H]3CC[C@@H]4C[C@H](O)CC[C@]4(C)[C@H]3CC[C@]12C [LITHOGLYCOCHOLATE] | > 150 µM | 40.1 µM | > 150 µM | > 50 µM | > 150 µM |  |  |  |  | 
C[C@H](CCC(=O)O)[C@H]1CC[C@H]2[C@@H]3[C@@H](O)C[C@@H]4C[C@H](O)CC[C@]4(C)[C@H]3CC[C@]12C [URSODIOL] | > 150 µM | > 150 µM | > 150 µM | > 50 µM | > 150 µM |  |  |  |  | 
